One block for each compound: values may come before it.
What was measured:
[1] = Permeability of the compound by PAMPA; type: ADME; settings: read-out: permeability
[2] = Inhibition of BACE1 in chicken primary telencephalon neurons assessed as reduction of amyloid beta42 secretion after 24 hrs by ELISA; design: species or system Gallus gallus
Method in brief: (§1)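 Aβ secretion from neurons after 24 h of inhibitor treatment. Data were corrected for mean neuron viability from an MTT reduction assay run after 24 h of treatment. Values are the mean of three independent experiments.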

[3] = Inhibition of BACE1 in chicken primary telencephalon neurons assessed as reduction of amyloid beta38 secretion after 24 hrs by ELISA; design: species or system Gallus gallus; method in brief: as §1
Beta-secretase 1 [4] = molecular target: T1, Beta-secretase 1 (Homo sapiens, UniProt P56817); test: Inhibition of BACE1 using methoxycoumarin-Ser-Glu-Val-Asn-Leu-Asp-Ala-Glu-Phe-Lys-dinitrophenyl as substrate preincubated 1 hr before substrate addition measured after 15 mins by FRET assay
[5] = Inhibition of BACE1 in chicken primary telencephalon neurons assessed as reduction of amyloid beta40 secretion after 24 hrs by ELISA; design: species or system Gallus gallus; method in brief: as §1
[6] = Cytotoxicity against chicken primary telencephalon neurons at 50 uM after 24 hrs by MTT assay; design: species or system Gallus gallus
[7] = Cytotoxicity against chicken primary telencephalon neurons at 25 uM after 24 hrs by MTT assay; design: species or system Gallus gallus
[8] = Solubility of the compound; type: physicochemical
Beta-secretase 1 [9] = molecular target: T1, Beta-secretase 1; test: Inhibition of BACE1 using methoxycoumarin-Ser-Glu-Val-Asn-Leu-Asp-Ala-Glu-Phe-Lys-dinitrophenyl as substrate at 100 uM preincubated 1 hr before substrate addition measured after 15 mins by FRET assay
[10] = Gallus gallus, 24 h, read-out: IC50

T1 sequence (P56817 whole entry): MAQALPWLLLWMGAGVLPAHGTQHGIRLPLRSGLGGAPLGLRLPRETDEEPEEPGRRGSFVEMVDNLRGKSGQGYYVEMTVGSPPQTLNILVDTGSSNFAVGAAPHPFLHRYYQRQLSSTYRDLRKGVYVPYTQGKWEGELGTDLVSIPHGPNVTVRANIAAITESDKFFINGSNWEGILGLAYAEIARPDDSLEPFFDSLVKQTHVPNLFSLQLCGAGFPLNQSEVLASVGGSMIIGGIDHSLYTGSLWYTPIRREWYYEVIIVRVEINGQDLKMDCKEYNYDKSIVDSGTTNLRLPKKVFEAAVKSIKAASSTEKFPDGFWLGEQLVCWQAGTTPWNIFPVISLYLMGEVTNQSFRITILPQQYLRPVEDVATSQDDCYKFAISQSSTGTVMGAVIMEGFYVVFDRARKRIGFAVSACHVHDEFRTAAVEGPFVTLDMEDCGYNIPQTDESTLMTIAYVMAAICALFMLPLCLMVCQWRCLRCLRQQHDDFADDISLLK

SMILES: Cn1c(=O)c2c(ncn2C)n(C)c1=O [CAFFEINE]
Papp [1]: 0.9 ×10⁻⁶ cm/s

SMILES: COc1cc(OC)cc(-c2ccc(Cc3cn(Cc4ccc(F)cc4)c(N)n3)cc2)c1
IC50 [2, 10]: 19 µM | Activity [7]: Toxic | IC50 [3, 10]: 15 µM | IC50 (Beta-secretase 1 [4]): 7.4 µM | Papp [1]: 4 ×10⁻⁶ cm/s | IC50 [5, 10]: 23 µM

SMILES: Nc1nc(Cc2ccc(-c3cccc4oc5ccccc5c34)cc2)cn1Cc1ccccc1Cl
IC50 [2]: Not Active | IC50 [3]: Not Active | IC50 (Beta-secretase 1 [4]): 5.95 µM | Papp [1]: 4 ×10⁻⁶ cm/s | IC50 [5]: Not Active

SMILES: Nc1nc(Cc2ccccc2)cn1Cc1ccccc1
inhibition (Beta-secretase 1 [9]): 19.6%

More lines, main results first:

Papp [1]: 0.3 ×10⁻⁶ cm/s
SMILES: CCn1cc(C(=O)O)c(=O)c2cc(F)c(N3CCNCC3)nc21 [ENOXACIN]

IC50 [2, 10]: 27 µM | IC50 [3, 10]: 33 µM | IC50 (Beta-secretase 1 [4]): 7.32 µM | Papp [1]: 3.2 ×10⁻⁶ cm/s | IC50 [5, 10]: 35 µM
SMILES: COc1cc(OC)cc(-c2ccc(Cc3cn(Cc4cc(F)cc(F)c4)c(N)n3)cc2)c1
Activity [6]: Toxic

Papp [1]: 0.4 ×10⁻⁶ cm/s
SMILES: CN1C(C(=O)Nc2ccccn2)=C(O)c2ccccc2S1(=O)=O [PIROXICAM]

Papp [1]: 11.5 ×10⁻⁶ cm/s
SMILES: CN(C)CCCN1c2ccccc2Sc2ccccc21 [PROMAZINE]

IC50 [2]: Not Active | solubility [8]: Insoluble | IC50 [3]: Not Active | IC50 (Beta-secretase 1 [4]): 5.59 µM | IC50 [5]: Not Active
SMILES: Nc1nc(Cc2ccc(-c3ccc(C(F)(F)F)cc3)cc2)cn1Cc1cc(F)cc(F)c1

Source: ChEMBL document CHEMBL1932933, “A small chemical library of 2-aminoimidazole derivatives as BACE-1 inhibitors: Structure-based design, synthesis, and biological evaluation” (Eur J Med Chem, 2012)
